Experimental data from ChEMBL document CHEMBL3352271, “Antitrypanosomal quinoline alkaloids from the roots of Waltheria indica” (J Nat Prod, 2014).

Columns and labels:
L6 = experiment: Cytotoxicity against rat L6 cells; type: cell-based
[1] = system: Trypanosoma brucei brucei; experiment: Antitrypanosomal activity against Trypanosoma brucei brucei NYSM bloodstream forms incubated for 46 hrs by alamar blue assay; type: functional, organism-based
Method in brief: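 Bloodstream parasites grown in HMI-9 medium with 10% FCS, wild type. Plated at a final density of 0.5 × 10^5 cells/mL with compound dilutions for 46 h, then AlamarBlue added for 2 more h. Fluorescence read at excitation 530 nm, emission 584 nm. IC50 from nonlinear sigmoidal dose–response fit; triplicate runs, reported ± SD.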

Trypanosoma cruzi = experiment: Antitrypanosomal activity against LacZ expressing Trypanosoma cruzi Tuluhaen C2C4 amastigotes; type: functional, organism-based
[2] = Selectivity index, ratio of IC50 against rat L6 cells to IC50 against Trypanosoma cruzi Tuluhaen C2C4; type: toxicity, cell-based; conditions: read-out: Ratio IC50
Method in brief: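 Selectivity index calculated as the IC50 for L6 cytotoxicity divided by the IC50 for antitrypanosomal activity against T. cruzi amastigotes (Tulahuen C4).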

[3] = system: Trypanosoma brucei rhodesiense; experiment: Antitrypanosomal activity against Trypanosoma brucei rhodesiense STIB900 trypomastigote forms; type: functional, organism-based

Row | Structure (SMILES) | IC50 [1] | IC50 (Trypanosoma cruzi) | IC50 [3] | IC50 (L6) | selectivity ratio [2]
1 | CCCCCCCC[C@@H]1CCCc2[nH]c(C)c(OC)c(=O)c21 | > 100 µM | 0.49 µM | 32.6 µM | 0.75 µM | 1.5
2 | CCCCCCCC[C@H]1CC[C@@H](OC)c2[nH]c(C)c(OC)c(=O)c21 | 80.3 µM | 0.23 µM | 38.5 µM | 0.91 µM | 4
3 | CCCCCCCCc1ccc(OC)c2[nH]c(C)c(OC)c(=O)c12 | 31 µM | 1.1 µM | 38.6 µM | 25.7 µM | 22.7
4 | CCCCCCCC[C@@H]1CCCc2c1c(=O)c(OC)c(CO)n2OC | > 100 µM | 2.2 µM | 87.9 µM | 22.1 µM | 10.1
5 | COc1c(OC)c(C)[n+]([O-])c2c1[C@H](CCCCCc1ccccc1)CCC2 |  | 3.1 µM | 55.7 µM | 41.1 µM | 13.5
6 | CCCCCCCC[C@H]1CCC(=O)c2[nH]c(C)c(OC)c(=O)c21 | > 100 µM | 0.17 µM | 14.3 µM | 184 µM | 1080
7 | O=C(Cn1ccnc1[N+](=O)[O-])NCc1ccccc1 [BENZNIDAZOLE] |  | 2.9 µM |  |  | 
8 | Cc1ccc(C(=O)Nc2ccc(S(=O)(=O)O)c3cc(S(=O)(=O)O)cc(S(=O)(=O)O)c23)cc1NC(=O)c1cccc(NC(=O)Nc2cccc(C(=O)Nc3cc(C(=O)Nc4ccc(S(=O)(=O)O)c5cc(S(=O)(=O)O)cc(S(=O)(=O)O)c45)ccc3C)c2)c1 [SURAMIN] | 0.31 µM |  |  |  | 

Second part, led by results:

Row | IC50 [1] | IC50 (Trypanosoma cruzi) | IC50 [3] | Structure (SMILES) | IC50 (L6) | selectivity ratio [2]
9 | > 100 µM | 0.1 µM | 53.3 µM | CCCCCCCC[C@H]1CCCc2c1c(=O)c(OC)c(C)n2OC | 0.19 µM | 1.9
10 | 24.1 µM | 0.02 µM | 30.4 µM | COc1c(C)n(OC)c2c(c1=O)[C@@H](CCCCCc1ccccc1)CCC2 | 0.64 µM | 33.8
11 |  | 0.04 µM | 35.9 µM | COc1c(C)n(OC)c2c(c1=O)[C@@H](CCCCCc1ccccc1)CC[C@H]2OC | 0.26 µM | 6.5
12 | > 100 µM | 0.04 µM | 45.8 µM | CCCCCCCC[C@H]1CC[C@@H](OC)c2c1c(=O)c(OC)c(C)n2OC | 0.07 µM | 1.8
